pIC50: −log10 of the molar value. Active and inactive are the calls of the source. The calls are words filed in the database; no cut-off is given here.
Legend:
[1] = molecular target: T1, Interleukin-8 receptors, CXCR1/CXCR2 (Homo sapiens, UniProt P25025+P25024); assay: Antagonist activity at CXCR1/CXCR2 in human PMN cells assessed as inhibition of GROalpha-mediated intracellular calcium release; type: functional, cell-based
T1 sequence (P25025 whole entry): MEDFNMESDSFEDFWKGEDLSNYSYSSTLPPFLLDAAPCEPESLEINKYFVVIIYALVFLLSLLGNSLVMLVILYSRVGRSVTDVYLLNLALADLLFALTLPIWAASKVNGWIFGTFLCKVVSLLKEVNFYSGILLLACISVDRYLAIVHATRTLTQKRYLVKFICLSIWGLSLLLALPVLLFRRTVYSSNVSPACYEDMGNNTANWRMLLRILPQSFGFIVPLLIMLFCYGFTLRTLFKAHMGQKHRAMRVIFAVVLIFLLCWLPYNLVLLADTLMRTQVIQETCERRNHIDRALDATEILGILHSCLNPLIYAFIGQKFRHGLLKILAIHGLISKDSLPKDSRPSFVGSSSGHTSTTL
T1 sequence (P25024 whole entry): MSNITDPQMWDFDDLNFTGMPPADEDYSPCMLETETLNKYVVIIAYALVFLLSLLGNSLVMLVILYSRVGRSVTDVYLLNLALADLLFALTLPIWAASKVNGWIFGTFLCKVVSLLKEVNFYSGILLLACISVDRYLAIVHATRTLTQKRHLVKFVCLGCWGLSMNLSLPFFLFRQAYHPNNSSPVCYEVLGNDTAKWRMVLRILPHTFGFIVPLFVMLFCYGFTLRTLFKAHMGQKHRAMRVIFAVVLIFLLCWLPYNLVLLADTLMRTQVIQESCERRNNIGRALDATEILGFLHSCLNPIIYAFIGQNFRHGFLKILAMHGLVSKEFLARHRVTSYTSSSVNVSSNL

[2] = Metabolic stability in monkey liver microsomes assessed as compound remaining at 1 uM after 60 mins by LC-MS analysis; type: ADME, Macaca mulatta; settings: rhesus monkey, 1 h
In short: (§1)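 Compound at 1 µM was incubated with rat or monkey liver microsomes for 60 min at 37°C. Samples taken at 0 and 60 min were analysed by LC-MS for % parent remaining.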

Rattus norvegicus [3] = assay: Inhibition of macrophage influx in ozone Sprague-Dawley rat model of pulmonary inflammation at 1 mg/kg, iv after 24 hrs; type: functional, organism-based; parameters: dose 1 mg/kg
In short: (§2)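 Sprague-Dawley rats, n = 4 per group, were dosed iv at 1 mg/kg (or vehicle) at t = 0, 5 and 9 h. They were exposed to air or 1 ppm ozone for 4 h and sacrificed at 24 h for bronchoalveolar lavage. BALF cells were Wright-Giemsa stained and counted (PMNs, macrophages). BALF protein was measured by Bradford assay as lung leakage.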

Rattus norvegicus [4] = assay: AUC in rat at 1 mg/kg, po by LC-MS/MS analysis; type: ADME, organism-based, Plasma; parameters: dose 1 mg/kg, route oral; settings: in vivo, BLD = below limit of detection
In short: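 Rats were dosed at 1 mg/kg by oral gavage. Plasma levels were measured by LC-MS/MS against a concurrently run calibration curve of compound spiked into rat plasma.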

Liver microsome = assay: Metabolic stability in rat liver microsomes assessed as compound remaining at 1 uM after 60 mins by LC-MS analysis; type: ADME; settings: 1 h; in short: as §1
Rattus norvegicus [5] = assay: Inhibition of neutrophil influx in ozone Sprague-Dawley rat model of pulmonary inflammation assessed as decrease in PMN influx into lungs at 1 mg/kg, iv after 24 hrs; type: functional, organism-based; parameters: dose 1 mg/kg; in short: as §2
Rattus norvegicus [6] = assay: Inhibition of lung leakage in ozone Sprague-Dawley rat model of pulmonary inflammation at 1 mg/kg, iv after 24 hrs; type: functional, organism-based; parameters: dose 1 mg/kg; in short: as §2
Rattus norvegicus [7] = assay: AUC in rat at 1 mg/kg, iv by LC-MS/MS analysis; type: ADME, organism-based, Plasma; parameters: dose 1 mg/kg, route intravenous; settings: in vivo
In short: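 Rats were dosed intravenously at 1 mg/kg. Plasma levels were measured by LC-MS/MS against a calibration curve of compound spiked into rat plasma and run alongside the samples. AUC was taken from the plasma concentration vs. time curve.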

[8] = molecular target: T2, C-X-C chemokine receptor type 2 (Homo sapiens, UniProt P25025); assay: Inhibition of CXCR2 (unknown origin) expressed in PathHunter celline by beta-arrestin assay
T2 sequence (P25025 whole entry): T1 sequence (P25025 whole entry)

[9] = molecular target: T2, C-X-C chemokine receptor type 2; assay: Inhibition of CXCR2 (unknown origin) transfected with RBL cells; type: cell-based
In short: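 RBL cells stably transfected with CXCR2 were used to measure antagonist activity at the receptor.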

[10] = molecular target: T3, C-X-C chemokine receptor type 1 (Homo sapiens, UniProt P25024); assay: Inhibition of CXCR1 (unknown origin) transfected with RBL cells; type: cell-based
T3 sequence (P25024 whole entry): T1 sequence (P25024 whole entry)

## O=C(Nc1ccc(F)cc1)c1ccc(SCCCCB(O)O)nc1
[1]
  IC50: 689 nM

## O=C(Nc1ccc(F)cc1)c1ccc(SCc2ccc(B(O)O)cc2)nc1
[1]
  IC50: 90 nM

## O=C(Nc1ccc(F)cc1)c1ccc(SCc2cccc(B(O)O)c2)nc1
[1]
  IC50: 1220 nM

## COc1ccc(B(O)O)c(CSc2ccc(C(=O)Nc3ccc(F)cc3)cn2)c1
[1]
  IC50: 80 nM

## O=C(Nc1ccc(F)cc1)c1ccc(SCc2cc(OC(F)(F)F)ccc2B(O)O)nc1
[2]
  Stability: 95%
Rattus norvegicus [3]
  inhibition: Active
Rattus norvegicus [4]
  AUC: BLD
Liver microsome
  Stability: 92%
Rattus norvegicus [5]
  inhibition: Active
Rattus norvegicus [6]
  inhibition: Active
Rattus norvegicus [7]
  AUC: 5.4 µmol·h/L

## O=C(Nc1ccc(F)cc1)c1ccc(SCc2ccccc2B(O)O)nc1
[2]
  Stability: 25%
[8]
  pIC50: 6.14
Rattus norvegicus [4]
  AUC: BLD
Liver microsome
  Stability: 37%
[1]
  IC50: 38 nM
[9]
  pIC50: 6.45
[10]
  pIC50: 6.04
Rattus norvegicus [7]
  AUC: 0.39 µmol·h/L

## COc1cc(CSc2ccc(C(=O)Nc3ccc(F)cc3)cn2)c(B(O)O)cc1OC
[1]
  IC50: > 10000 nM

## O=C(Nc1ccc(F)cc1)c1ccc(SCCc2ccccc2B(O)O)nc1
[1]
  IC50: 387 nM

## O=C(Nc1ccc(F)cc1)c1ccc(SCc2cc(F)ccc2B(O)O)nc1
[1]
  IC50: 52 nM

## O=C(Nc1ccc(F)cc1)c1ccc(SCc2cc3c(cc2B(O)O)OCO3)nc1
[1]
  IC50: > 10000 nM

Reference: ChEMBL document CHEMBL3425456, “Boronic acid-containing CXCR1/2 antagonists: Optimization of metabolic stability, in vivo evaluation, and a proposed receptor binding model” (Bioorg Med Chem Lett, 2015)
